Test [1] has as its system Respiratory syncytial virus. In words: Antiviral activity against respiratory syncytial virus. It counts as functional, organism-based. The method in brief: (§1)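 Tested against RSV and HSV-1 by established procedures, with ribavirin as positive control.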
Test [2] deals with Staphylococcus epidermidis. As to the kind of experiment: Antibacterial activity against Staphylococcus epidermidis. The class given is functional. The method in brief: (§2)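 Run by a previously published antibacterial method against a 10-strain panel, with ciprofloxacin as positive control.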
The subject of test [3] is Vibrio parahaemolyticus. In words: Antibacterial activity against Vibrio parahaemolyticus. It counts as functional, organism-based. Put shortly: as §2
The test system of test [4] is Pseudomonas putida. As to the kind of experiment: Antibacterial activity against Pseudomonas putida. The class given is functional, organism-based. The method in brief: as §2
Test [5] deals with K562. As to the kind of experiment: Cytotoxicity against human K562 cells by MTT assay. The class given is functional, cell-based. Put shortly:
(§3)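 K562 erythroleukemia and HL-60 promyelocytic leukemia cells were scored by MTT method, with adriamycin as positive control.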

The test system of test [6] is Escherichia coli. In words: Antibacterial activity against Escherichia coli. The class given is functional, organism-based. Put shortly:
as §2

The test system of test [7] is Kocuria rhizophila. As to the kind of experiment: Antibacterial activity against Kocuria rhizophila. The class given is functional, organism-based. The method in brief: as §2
Test [8] has as its system Staphylococcus aureus. In words: Antibacterial activity against Staphylococcus aureus. The class given is functional, organism-based. Put shortly:
as §2

The test system of test [9] is HL-60. In words: Cytotoxicity against human HL60 cells by MTT assay. The class given is functional, cell-based. The method in brief: as §3
For test [10], the system named is HCT-116. As to the kind of experiment: Cytotoxicity against human HCT116 cells by SRB assay. The class given is functional, cell-based. The method in brief:
(§4)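 A549 lung carcinoma, HCT-116 colorectal cancer and HeLa cervical carcinoma cells were scored by sulforhodamine B assay, with adriamycin as positive control.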

Test [11] deals with Pseudomonas aeruginosa. In words: Antibacterial activity against Pseudomonas aeruginosa. It counts as functional, organism-based. Put shortly: as §2
For test [12], the system named is Human alphaherpesvirus 1. As to the kind of experiment: Antiviral activity against HSV1. The class given is functional, organism-based. Put shortly:
as §1

In test [13] the test system is Salmonella enterica. As to the kind of experiment: Antibacterial activity against Salmonella enterica. The class given is functional, organism-based. Put shortly:
as §2

The subject of test [14] is Bacillus cereus. As to the kind of experiment: Antibacterial activity against Bacillus cereus. The class given is functional. The method in brief: as §2
The subject of test [15] is A549. In words: Cytotoxicity against human A549 cells by SRB assay. The class given is functional, cell-based. The method in brief: as §4
For test [16], the system named is Nocardia brasiliensis. As to the kind of experiment: Antibacterial activity against Nocardia brasiliensis. The class given is functional, organism-based. Put shortly:
as §2

In test [17] the test system is Acetylcholinesterase. In words: Inhibition of AChE (unknown origin) by Ellman's method. The note with it: Homo sapiens.
Test [18] concerns HeLa. In words: Cytotoxicity against human HeLa cells by SRB assay. The class given is functional, cell-based. The method in brief: as §4

Converted amounts (≈) assume the structure as drawn. The source made the active and inactive calls. No cut-off for these calls is given here. *1 amine or outer side, *2 acyl side, *3 side chain or, on linkers, in order; H or OH if unused. Where a SMILES comes first, the peptide text is derived from it. [ ]: non-standard residue; d: D form. X1 = O=C(c1cc(O)ccc1N[*:1])[*:2]

Take `COC(=O)c1ccccc1NC(=O)[C@H](CC[S+](C)[O-])NC(=O)c1cnc2c(n1)c(=O)n(C)c(=O)n2C` (some centres undefined): the result in test [1], in test [2], in [3], in test [4], in test [5] and in [6] was inactive. In addition, the result in test [7], in [8], in test [9], in test [10], in test [11] and in test [12] was inactive. Besides, the result in test [13], in test [14], in [15], in test [16] and in test [18] was inactive. Besides, the inhibition entry in [17] is “inactive”.
In the case of `C[C@H](NC(=O)c1cnc2c(n1)c(=O)n(C)c(=O)n2C)C(=O)Nc1ccccc1C(N)=O`, the outcome in test [1], in [2], in [3], in test [4], in test [5] and in test [6] was inactive. For the same compound, the result in [7], in test [8], in [9], in [10], in [11] and in [12] was inactive. Further, the result in test [13], in [14], in test [15], in [16] and in test [18] was inactive. Besides, the inhibition entry in test [17] is “inactive”.
As to `COC(=O)c1ccccc1NC(=O)[C@H](CCS(C)(=O)=O)NC(=O)c1cnc2c(n1)c(=O)n(C)c(=O)n2C`, the outcome in test [1], in test [2], in [3], in [4], in test [5] and in test [6] was inactive. Besides, the result in [7], in [8], in test [9], in test [10], in [11] and in test [12] was inactive. Further, the outcome in test [13], in test [14], in [15], in [16] and in test [18] was inactive. For the same compound, in test [17], the inhibition result was “inactive”.
With `C[C@@H]1NC(=O)[C@H](Cc2ccc(O)cc2)NC(=O)c2cc(O)ccc2NC(=O)[C@@H]2CCCN2C(=O)[C@H](C)NC1=O` (cyclo(AAP[X1]Y)), the MIC in test [2] and in test [14] was 12.5 µM (≈ 6.72 µg/mL) in each case.
`COC(=O)c1ccccc1NC(=O)[C@H](CCSC)NC(=O)c1cnc2c(n1)c(=O)n(C)c(=O)n2C`: the outcome in test [1], in test [2], in test [3], in test [4], in test [5] and in [6] was inactive. Also, the result in test [7], in [8], in test [9], in [10], in test [11] and in [12] was inactive. Also, the result in test [13], in test [14], in test [15], in test [16] and in test [18] was inactive. Further, the inhibition result in test [17] is “inactive”.

The values above are taken from ChEMBL document CHEMBL3351960, “Lumazine peptides penilumamides B-D and the cyclic pentapeptide asperpeptide A from a gorgonian-derived Aspergillus sp. fungus” (2014).
